Measured values published in ChEMBL document CHEMBL5038594, “Structural Fine-Tuning of Desmuramylpeptide NOD2 Agonists Defines Their In Vivo Adjuvant Activity” (J Med Chem, 2021).
Active and inactive are the calls of the source. The calls are words filed in the database; no cut-off is given here.

Key:
PBMC [1] = experiment: Immunostimulatory activity in human PBMC cells assessed as increase in LPS-induced IL-6 production at 2 uM incubated for 18 hrs by flow cytometry analysis; format: functional, cell-based
Outline: (§1)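 Human PBMCs from healthy donors, 1 × 10^6 cells/mL in RPMI 1640 with 10% FBS, treated with 2 μM compound or 0.1% DMSO, without or with LPS 10 ng/mL, for 18 h at 37 °C. Supernatant cytokines quantified by cytometric bead array (human inflammatory panel) on a flow cytometer against recombinant standards. Four independent donors. Repeated-measures one-way ANOVA with Dunnett.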

PBMC [2] = experiment: Immunostimulatory activity in human PBMC cells assessed as increase in LPS-induced IL-1beta production at 2 uM incubated for 18 hrs by flow cytometry analysis; format: functional, cell-based; outline: as §1
Mus musculus [3] = experiment: Immuno-adjuvant activity in NIH/OlaHsd mouse assessed as increase in ovalbumin specific […] associated IgG2a production in sera at 0.30 micromol administered subcutaneously on day 1 and as booster dose on day 21 with ovalbumin loaded neutral liposomes and measured 1 week post booster dose by ELISA; format: functional, organism-based; settings: dose 0.3 µmol, time 28.0 day
Outline: (§2)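 Groups of 5 female NIH/OlaHsd mice, 2.0–2.5 months old, immunized with ovalbumin-loaded neutral liposomes (10 μg ovalbumin per dose) containing 0.30 μmol adjuvant per dose, plus one booster dose. Serum ovalbumin-specific IgG, IgG1 and IgG2a measured 1 week after the booster. Mean ± SEM of 5 mice.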

PBMC [4] = experiment: Immunostimulatory activity in human PBMC cells assessed as increase in IL-8 production at 2 uM incubated for 18 hrs by flow cytometry analysis; format: functional, cell-based; outline: as §1
[5] = Cytotoxicity against HEK-Blue hNOD2 cells assessed as reduction in metabolic activity at 20 uM incubated for 18 hrs by MTS assay; format: toxicity, cell-based; settings: human, hek-blue hnod2, 18 h
Outline: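 HEK-Blue NOD2 cells, 40 000 per well, exposed to 20 μM compound or 0.1% DMSO for 18 h at 37 °C, 5% CO2. Metabolic activity measured by MTS (CellTiter 96 AQueous One) reagent. Duplicates, two independent biological replicates.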

PBMC [6] = experiment: Immunostimulatory activity in human PBMC cells assessed as increase in LPS-induced TNF-alpha production at 2 uM incubated for 18 hrs by flow cytometry analysis; format: functional, cell-based; outline: as §1
PBMC [7] = experiment: Immunostimulatory activity in human PBMC cells assessed as increase in IL-1beta production at 2 uM incubated for 18 hrs by flow cytometry analysis; format: functional, cell-based; outline: as §1
PBMC [8] = experiment: Immunostimulatory activity in human PBMC cells assessed as increase in LPS-induced IL-8 production at 2 uM incubated for 18 hrs by flow cytometry analysis; format: functional, cell-based; outline: as §1
PBMC [9] = experiment: Immunostimulatory activity in human PBMC cells assessed as increase in IL-6 production at 2 uM incubated for 18 hrs by flow cytometry analysis; format: functional, cell-based; outline: as §1
[10] = molecular target: T1, Nucleotide-binding oligomerization domain-containing protein 1 (Homo sapiens) (UniProt Q9Y239); experiment: Agonist activity at NOD1 in HEK-Blue hNOD2 cells assessed as increase in NFkappaB transactivation-mediated SEAP activity measured after 18 hrs by spectrophotometric method; format: cell-based; settings: HEK-Blue hNOD1, in the assay text read “HEK-Blue hNOD1 cells” for “HEK-Blue hNOD2 cells”
T1 sequence (whole entry): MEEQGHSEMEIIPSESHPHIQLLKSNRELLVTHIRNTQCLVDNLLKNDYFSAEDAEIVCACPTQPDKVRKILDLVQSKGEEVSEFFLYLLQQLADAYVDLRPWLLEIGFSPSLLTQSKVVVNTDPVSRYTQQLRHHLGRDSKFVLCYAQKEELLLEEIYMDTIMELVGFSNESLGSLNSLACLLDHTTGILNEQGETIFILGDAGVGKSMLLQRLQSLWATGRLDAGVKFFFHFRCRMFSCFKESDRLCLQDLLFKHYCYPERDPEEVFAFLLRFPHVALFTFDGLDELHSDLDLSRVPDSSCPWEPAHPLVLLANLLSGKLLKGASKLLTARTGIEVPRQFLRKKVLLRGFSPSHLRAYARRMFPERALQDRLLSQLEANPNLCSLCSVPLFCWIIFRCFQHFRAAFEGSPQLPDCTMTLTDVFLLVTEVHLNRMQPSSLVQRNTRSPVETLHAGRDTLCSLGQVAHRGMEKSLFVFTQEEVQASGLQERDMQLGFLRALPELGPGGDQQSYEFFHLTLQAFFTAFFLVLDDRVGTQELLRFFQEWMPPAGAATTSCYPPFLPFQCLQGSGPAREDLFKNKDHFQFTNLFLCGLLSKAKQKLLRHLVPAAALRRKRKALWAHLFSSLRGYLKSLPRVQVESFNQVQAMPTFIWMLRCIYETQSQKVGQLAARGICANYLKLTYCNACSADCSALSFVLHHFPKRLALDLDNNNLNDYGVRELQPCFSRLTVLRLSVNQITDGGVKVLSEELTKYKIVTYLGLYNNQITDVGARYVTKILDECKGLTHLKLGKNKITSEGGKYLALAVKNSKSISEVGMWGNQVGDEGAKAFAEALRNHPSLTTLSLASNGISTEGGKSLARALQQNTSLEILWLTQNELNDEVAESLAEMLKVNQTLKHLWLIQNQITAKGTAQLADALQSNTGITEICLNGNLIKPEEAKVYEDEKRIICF
Outline: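 Counter-screen in HEK-Blue NOD1 cells (HEK293 stably expressing human NOD1 plus an NF-κB-inducible SEAP reporter), seeded at 2.5 × 10^5 cells/mL in HEK-Blue detection medium. Compounds at 2 μM versus 0.1% DMSO vehicle, 18 h at 37 °C, 5% CO2. SEAP read as absorbance at 630 nm. Duplicates, at least two independent experiments.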

PBMC [11] = experiment: Immunostimulatory activity in human PBMC cells assessed as increase in TNF-alpha production at 2 uM incubated for 18 hrs by flow cytometry analysis; format: functional, cell-based; outline: as §1
Mus musculus [12] = experiment: Immuno-adjuvant activity in NIH/OlaHsd mouse assessed as increase in ovalbumin specific […] associated IgG1 production in sera at 0.15 micromol administered subcutaneously on day 1 and as booster dose on day 21 and 28 with ovalbumin loaded liposomes by ELISA; format: functional, organism-based; settings: dose 0.15 µmol, time 28.0 day
Outline: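 Groups of 5 female NIH/OlaHsd mice, 2.0–2.5 months old, immunized with ovalbumin-loaded liposomes (10 μg ovalbumin per dose) containing 0.15 μmol adjuvant per dose. Liposomes were neutral (PC–cholesterol 7:5), anionic (PC–cholesterol–dicetylphosphate 7:5:1) or mannosylated (PC–cholesterol–mannose-PEG-PA 7:5:0.5). Serum ovalbumin-specific IgG, IgG1 and IgG2a measured 1 week after the second booster. Mean ± SEM.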

Mus musculus [13] = experiment: Immuno-adjuvant activity in NIH/OlaHsd mouse assessed as increase in ovalbumin specific IgG production in sera at 0.30 micromol administered subcutaneously on day 1 and as booster dose on day 21 with ovalbumin loaded neutral liposomes and measured 1 week post booster dose by ELISA; format: functional, organism-based; settings: dose 0.3 µmol, time 28.0 day; outline: as §2
Mus musculus [14] = experiment: Immuno-adjuvant activity in NIH/OlaHsd mouse assessed as increase in ovalbumin specific […] associated IgG1 production in sera at 0.30 micromol administered subcutaneously on day 1 and as booster dose on day 21 with ovalbumin loaded neutral liposomes and measured 1 week post booster dose by ELISA; format: functional, organism-based; settings: dose 0.3 µmol, time 28.0 day; outline: as §2
BMDC [15] = experiment: Induction of mouse BMDC-mediated ovalbumin specific CD4+ T cell activation assessed as increase in TNF-alpha production at 10 uM incubated for 72 hrs by flow cytometric analysis; format: functional, cell-based
Outline: (§3)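 BMDCs from C57BL/6 mouse tibia (7 days in GM-CSF 20 ng/mL, >90% CD11c+) pulsed 18 h with compound (1 or 10 μM) plus ovalbumin 50 μg/mL, then washed. They were cocultured 72 h with CFSE-labelled naive OT-II CD4+ T cells. CD25+/CFSE-low fraction of live Thy1.2+CD4+ cells read by flow cytometry; supernatant cytokines also measured. Duplicates of two independent experiments.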

BMDC [16] = experiment: Induction of mouse BMDC-mediated ovalbumin specific CD4+ T cell activation assessed as increase in IFN-gamma production at 10 uM incubated for 72 hrs by flow cytometric analysis; format: functional, cell-based; outline: as §3
BMDC [17] = experiment: Induction of mouse BMDC-mediated ovalbumin specific CD4+ T cell activation assessed as increase in CD25 expression at 10 uM incubated for 72 hrs by CFSE staining based flow cytometric analysis; format: functional; outline: as §3
BMDC [18] = experiment: Induction of mouse BMDC-mediated ovalbumin specific CD4+ T cell activation assessed as increase in CD25 expression at 1 uM incubated for 72 hrs by CFSE staining based flow cytometric analysis; format: functional; outline: as §3
BMDC [19] = experiment: Induction of mouse BMDC-mediated ovalbumin specific CD4+ T cell activation assessed as increase in IL-2 production at 10 uM incubated for 72 hrs by flow cytometric analysis; format: functional, cell-based; outline: as §3
BMDC [20] = experiment: Induction of mouse BMDC-mediated ovalbumin specific CD4+ T cell activation assessed as increase in IL-17A production at 10 uM incubated for 72 hrs by flow cytometric analysis; format: functional, cell-based; outline: as §3
BMDC [21] = experiment: Induction of mouse BMDC-mediated ovalbumin specific CD4+ T cell activation assessed as increase in IL-6 production at 10 uM incubated for 72 hrs by flow cytometric analysis; format: functional, cell-based; outline: as §3

Structure (SMILES)	Activity [10]	Activity (PBMC [1])	Activity (PBMC [2])	Activity (Mus musculus [3])	Activity (PBMC [4])	Activity [5]	Activity (PBMC [6])	Activity (PBMC [7])	Activity (PBMC [8])	Activity (PBMC [9])	Activity (PBMC [11])	Activity (Mus musculus [13])	Activity (Mus musculus [14])	also measured
CC(=O)N[C@H]1C(O)O[C@H](CO)[C@@H](O)[C@@H]1O[C@H](C)C(=O)N[C@@H](C)C(=O)N[C@H](CCC(=O)O)C(N)=O (stereo partly specified) [MURAMYL DIPEPTIDE]	inactive	Active	Active		Active	Non-Toxic	Active	Active	Active	Active	Active			Activity (Mus musculus [12]): Active
CCOC(=O)CC[C@@H](NC(=O)[C@@H](NC(=O)CNC(=O)/C=C/c1ccc(O)c(OC)c1)C(C)C)C(=O)OCC	inactive					Non-Toxic						Active	Active	
CCOC(=O)CC[C@@H](NC(=O)[C@@H](NC(=O)CNC(=O)/C=C/c1ccc(OC(C)=O)c(OC)c1)C(C)C)C(=O)OCC	inactive	Active	Active		Active	Non-Toxic	Active	Active	Active	Active	Active			
COc1cc(/C=C/C(=O)NCC(=O)N[C@H](C(=O)N[C@H](CCC(=O)OC2CCCC2)C(=O)OC2CCCC2)C(C)C)ccc1O	inactive	Active	Active	inactive	Active	Non-Toxic	Active	Active	Active	Active	Active	inactive		Activity (BMDC [15]): Active; Activity (BMDC [16]): Active; Activity (BMDC [17]): Active; Activity (BMDC [18]): Active; Activity (BMDC [19]): Active; Activity (BMDC [20]): Active; Activity (BMDC [21]): Active

Further lines, with some results ahead:

Activity [10]	Structure (SMILES)	Activity (PBMC [1])	Activity (PBMC [2])	Activity (Mus musculus [3])	Activity (PBMC [4])	Activity [5]	Activity (PBMC [6])	Activity (PBMC [7])	Activity (PBMC [8])	Activity (PBMC [9])	Activity (PBMC [11])	Activity (Mus musculus [13])	Activity (Mus musculus [14])	also measured
inactive	CCCCCCCCCCCC(=O)Oc1ccc(/C=C/C(=O)NCC(=O)N[C@H](C(=O)N[C@H](CCC(=O)OCC)C(=O)OCC)C(C)C)cc1OC	Active	Active	inactive	Active	Non-Toxic	Active	Active	Active	Active	Active			
inactive	CCCCCCCCCCCCCCCCCC(=O)Oc1ccc(/C=C/C(=O)NCC(=O)N[C@H](C(=O)N[C@H](CCC(=O)OCC)C(=O)OCC)[C@@H](C)O)cc1OC	Active	Active		inactive	Non-Toxic	Active	inactive	Active	inactive	inactive		inactive	
